These results are taken from ChEMBL document CHEMBL1134486, “Synthesis and biological evaluation of purine-containing butenolides” (J Med Chem, 2001).

Structures are written as SMILES.

The experiment has as its target T1, Adenosine deaminase (Bos taurus) (UniProt P56658).
T1 sequence (whole entry): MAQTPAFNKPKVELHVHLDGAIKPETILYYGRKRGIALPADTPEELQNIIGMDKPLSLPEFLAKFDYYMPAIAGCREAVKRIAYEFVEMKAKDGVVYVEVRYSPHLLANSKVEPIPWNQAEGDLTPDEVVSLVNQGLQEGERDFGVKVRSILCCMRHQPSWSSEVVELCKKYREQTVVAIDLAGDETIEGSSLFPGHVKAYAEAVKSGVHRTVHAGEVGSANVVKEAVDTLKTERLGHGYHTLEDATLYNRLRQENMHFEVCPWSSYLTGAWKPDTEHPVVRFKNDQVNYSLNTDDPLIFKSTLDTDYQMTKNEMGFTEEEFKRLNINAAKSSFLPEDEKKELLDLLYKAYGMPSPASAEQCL
In words: Relative Vmax value of the compound. In a few lines: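 Deamination rates followed with calf mucosal ADA (EC 3.5.4.4) in buffer solutions; Km and Vmax relative to adenosine as substrate; inhibition (Ki) assessed with adenosine as substrate.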

Consider `Nc1ncnc2c1ncn2[C@@H]1O[C@H](CO)[C@@H](O)[C@H]1O`, for which the Relative Vmax is 1.
